Bioassay records deposited in PubChem by several laboratories.
An excerpt weighted towards active compounds, which were near 4.5% of everything screened.
MDM2 E3 inh – Mdm2 E3 ligase (human) inhibition | Q00987 | cell-based MDM2 ubiquitination luciferase reporter, 2 h; 0 = plate control, 100 = twice control, blank-subtracted | signal enhancement, % at 5 µM | 0.11% of 210,000 active | AID 1230;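 active = signal enhancement of 30% or more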;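 also: luminescence tracks abundance of the self-degrading MDM2-luciferase fusion protein; higher signal means inhibition of MDM2 E3 ligase activity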
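Assay system: stable mammalian line carrying autodegrading MDM2–luciferase fusion reporter; Input: 2000 cells in each well; Compound dosing: single-point 5 µM; Schedule: 2 h compound exposure at 37 °C; Signal: SteadyLite luciferase luminescence after 15 min room-temperature reagent incubation; Evaluation: % luminescence enhancement versus blank-corrected plate control mean; Benchmarks: plate controls and plate blanks.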
AHR act – activates the human aryl hydrocarbon receptor; P35869; AHR-responsive luciferase reporter cells, luminescence; activation, % at 5 µM; 2.5% of 320,000 active; AID 2796; in the data active = activation above about 47%;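 also: 0% = vehicle wells and 100% = reference agonist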
STAT1 activator – STAT1 signaling activation; NIH 3T3 STAT1-luciferase reporter, IFN-gamma, luminescence; 100% = IFN-gamma alone, no compound; activation (% of control), % at 5.5 µM; 2.6% of 200,000 active; AID 932;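 active = activation above the screen-wide mean activation plus 3 SD, cut at about 130% in these data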;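 also: raw ratio to IFN-gamma control signal so 100% means no change and 0% no light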
NF-kB neuron act – compounds increasing NF-kB expression in human neuronal cells; NF-kB reporter expression; stronger effect = higher value; fold change at 12.5 µM; 1.6% of 190,000 active; AID 1239; in the data active = fold change above about 3.3
PERK inhibitor – blocks human PERK kinase; Q9NZJ5; CHO PERK-DD fusion, SEAP luminescence translation reporter; inhibition, % at 5.6 µM; 0.17% of 220,000 active; AID 1416;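 active = inhibition above the mean inhibition of all tested compounds plus 3 SD, set separately per screening campaign, cut at about 2.9% in these data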;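 also: PERK kinase domain activated by AP20187 dimerizer at 100 nM; 0% = DMSO with dimerizer and 100% = rapamycin at 8.4 µM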
Target sequence (Q9NZJ5 whole entry, looked up, the tested form may be a part): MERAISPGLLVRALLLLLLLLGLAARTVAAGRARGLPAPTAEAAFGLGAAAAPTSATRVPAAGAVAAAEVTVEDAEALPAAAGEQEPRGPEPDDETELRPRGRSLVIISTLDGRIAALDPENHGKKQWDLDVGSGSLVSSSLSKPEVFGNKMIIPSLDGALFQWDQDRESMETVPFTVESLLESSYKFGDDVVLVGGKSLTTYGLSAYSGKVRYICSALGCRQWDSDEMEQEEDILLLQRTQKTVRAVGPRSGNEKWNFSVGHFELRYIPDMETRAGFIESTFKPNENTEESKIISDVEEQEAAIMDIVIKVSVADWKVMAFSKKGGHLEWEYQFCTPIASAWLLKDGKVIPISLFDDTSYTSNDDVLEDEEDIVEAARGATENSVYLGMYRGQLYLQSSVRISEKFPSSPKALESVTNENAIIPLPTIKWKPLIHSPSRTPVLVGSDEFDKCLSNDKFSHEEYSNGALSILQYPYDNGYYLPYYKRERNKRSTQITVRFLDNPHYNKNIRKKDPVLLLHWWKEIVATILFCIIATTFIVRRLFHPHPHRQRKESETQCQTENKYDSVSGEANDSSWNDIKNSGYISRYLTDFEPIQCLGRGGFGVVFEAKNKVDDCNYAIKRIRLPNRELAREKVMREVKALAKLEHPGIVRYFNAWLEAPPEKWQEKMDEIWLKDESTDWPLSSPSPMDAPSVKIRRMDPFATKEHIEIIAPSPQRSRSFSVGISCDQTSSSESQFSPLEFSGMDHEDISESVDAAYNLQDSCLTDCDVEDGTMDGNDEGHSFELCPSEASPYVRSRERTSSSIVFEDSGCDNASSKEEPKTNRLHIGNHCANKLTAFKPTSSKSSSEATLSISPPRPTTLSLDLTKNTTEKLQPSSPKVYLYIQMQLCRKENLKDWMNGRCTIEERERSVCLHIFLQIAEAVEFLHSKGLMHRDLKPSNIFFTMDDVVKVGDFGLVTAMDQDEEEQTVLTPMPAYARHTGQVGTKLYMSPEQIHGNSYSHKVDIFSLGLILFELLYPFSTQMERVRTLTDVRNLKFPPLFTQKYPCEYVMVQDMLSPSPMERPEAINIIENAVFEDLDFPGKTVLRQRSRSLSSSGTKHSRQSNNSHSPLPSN
APP 5'UTR act – activates APP 5'UTR luciferase reporter | AID 1276 | activation, % at 2 µM | 1% of 190,000 active | SH-SY5Y APP 5'UTR luciferase reporter, luminescence; zero percent = DMSO vehicle wells;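 active = activation above a set limit, based on mean plus 3 SD of controls, cut at about 140% in these data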
AHR act confirm – confirmation of human aryl hydrocarbon receptor activators; activation, % at 9 µM; shares compounds with AHR act; AID 2845; human cells, AHR-responsive luciferase reporter, luminescence; 87% of 2,300 active; in the data active = activation above about 49%;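 also: HepG2 hepatoma cells carrying a DRE-driven firefly luciferase reporter; 0% = vehicle wells and 100% = reference agonist wells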
PXR counter – PXR activation, counter-screen for AHR activators; shares compounds with AHR act; cell-based PXR reporter, luciferase luminescence; 88% of 2,300 active; activation, % at 11.6 µM; in the data active = activation above about 11%;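 also: human hepatoma DPX-2 cells expressing full-length human PXR; 0% = DMSO and 100% = reference agonist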
* hit, by the source's call.

What do the screens show for `COc1ccccc1-c1cn(-c2ccccc2)c(=S)[nH]1`?
AHR act: 112*; AHR act confirm: 109*; PXR counter: 105*

How did O=C(O)c1cc(N/N=C/c2ccc3c(c2)OCO3)ccc1Cl do in these assays?
MDM2 E3 inh: -25; AHR act: 7; STAT1 activator: 82; NF-kB neuron act: 1.1; PERK inhibitor: 1; APP 5'UTR act: 121

How did COc1ccc(Br)cc1C(=O)Nc1cccc(NC(=O)c2ccco2)c1 do in these assays?
MDM2 E3 inh: -18; AHR act: 84*; STAT1 activator: 94; NF-kB neuron act: 0.3; PERK inhibitor: -1; APP 5'UTR act: -24; AHR act confirm: 98*; PXR counter: 15*

How did Oc1ccc(Br)cc1-c1cc(-c2ccccc2Cl)[nH]n1 do in these assays?
MDM2 E3 inh: 15; AHR act: 47; PERK inhibitor: 0

Results for N=c1n(CCN2CCOCC2)c2ccccc2n1CC(=O)c1cccc([N+](=O)[O-])c1 ?
AHR act: 134*; AHR act confirm: 148*; PXR counter: 87*

Results for O=C(NCCCn1ccnc1)c1cc(-c2cccc(O)c2)on1 ?
MDM2 E3 inh: -10; AHR act: 1; PERK inhibitor: 0

Results for CC(C)CCN1CCN(Cc2nc3c(s2)CCCC3)CC1CCO (stereo unspecified) ?
MDM2 E3 inh: -23; AHR act: 0; STAT1 activator: 94; NF-kB neuron act: 1.1; PERK inhibitor: 2; APP 5'UTR act: 6

What do the screens show for `Cc1oc2c(cc(NS(=O)(=O)c3cccs3)c3ccccc32)c1C(=O)OC(C)C`?
MDM2 E3 inh: -2; AHR act: 92*; STAT1 activator: 102; NF-kB neuron act: 1.1; PERK inhibitor: -1; APP 5'UTR act: 40; AHR act confirm: 92*; PXR counter: 162*

What do the screens show for `CCCC1=[N+](CC)CCn2c(C)ccc21`?
MDM2 E3 inh: 3; AHR act: -1; STAT1 activator: 103; NF-kB neuron act: 0.76; PERK inhibitor: 1; APP 5'UTR act: 17

Results for O=C1c2ccccc2C(=O)N1CCCc1c[nH]c2ccccc12 ?
MDM2 E3 inh: -4; AHR act: -5; STAT1 activator: 112; NF-kB neuron act: 1.3; PERK inhibitor: 1; APP 5'UTR act: 10

How did CN(C)S(=O)(=O)Oc1ccccc1C(=O)Nc1ccc(F)cc1F do in these assays?
MDM2 E3 inh: -5; AHR act: 124*; STAT1 activator: 102; NF-kB neuron act: 1; PERK inhibitor: 1; APP 5'UTR act: 18; AHR act confirm: 93*; PXR counter: 154*

Results for COc1ccc(Cl)cc1Nc1nc(-c2sc(NC(=O)c3ccco3)nc2C)cs1 ?
MDM2 E3 inh: -22; AHR act: 106*; STAT1 activator: 106; NF-kB neuron act: 0.73; PERK inhibitor: -1; APP 5'UTR act: 10; AHR act confirm: 75*; PXR counter: 21*

How did O=C(CCNS(=O)(=O)c1ccccc1)NNC(=O)COc1ccc(Cl)cc1 do in these assays?
AHR act: 1

Results for CC(C)(C)NC(=O)C(c1cccnc1)N(C(=O)c1ccc(Cl)nc1)C1CCCC1 (stereo unspecified) ?
MDM2 E3 inh: -5; AHR act: 3; STAT1 activator: 104; NF-kB neuron act: 1.2; PERK inhibitor: 0; APP 5'UTR act: -12

What do the screens show for `COc1ccc(C(=O)N2CCCC(Nc3ccc(C(C)C)cc3)C2)c(OC)n1` (stereo unspecified)?
AHR act: 8

Results for COc1ccccc1Nc1ncnc2ccc(C)cc12 ?
MDM2 E3 inh: -7; AHR act: 35; STAT1 activator: 102; NF-kB neuron act: 0.85; PERK inhibitor: -1; APP 5'UTR act: -8

What do the screens show for `CCOC(=O)N/N=C/c1c(C)c(C(=O)c2ccc(F)cc2)n2ccccc12`?
MDM2 E3 inh: -21; AHR act: 84*; STAT1 activator: 92; NF-kB neuron act: 0.75; PERK inhibitor: 0; APP 5'UTR act: -14; AHR act confirm: 104*; PXR counter: 74*

How did CC(=O)N/N=C/c1cc(C(C)(C)C)cc(/C=N/NC(C)=O)c1O do in these assays?
MDM2 E3 inh: 3; AHR act: 82*; STAT1 activator: 90; NF-kB neuron act: 1.1; PERK inhibitor: 0; APP 5'UTR act: -14; AHR act confirm: 83*; PXR counter: 22*

What do the screens show for `Oc1ccc(/C=N/Nc2ccccc2)cc1`?
MDM2 E3 inh: 0; AHR act: 9; STAT1 activator: 90; NF-kB neuron act: 1.3; PERK inhibitor: 1; APP 5'UTR act: -2

How did C/C(=N\Nc1cc(N2CCOCC2)ncn1)c1ccccc1 do in these assays?
AHR act: 89*; AHR act confirm: 26; PXR counter: 50*

What do the screens show for `Cc1cc(C)nc(NC(=O)c2cc(-c3ccc4c(c3)OCO4)nc3ccccc23)c1`?
AHR act: 89*; AHR act confirm: 78*; PXR counter: 44*

How did O=C(CNc1ccc2ccccc2c1)N/N=C/c1ccc([N+](=O)[O-])o1 do in these assays?
MDM2 E3 inh: -3; AHR act: 126*; STAT1 activator: 81; NF-kB neuron act: 0.98; PERK inhibitor: -1; APP 5'UTR act: 3; AHR act confirm: 63*; PXR counter: 11*

How did O=C1CCN(Cc2ccccc2)C=C1c1ccc2ccccc2c1 do in these assays?
AHR act: 83*; AHR act confirm: 108*; PXR counter: 40*

How did O=C(Nc1ccc(F)cc1)c1ccc2nsnc2c1 do in these assays?
AHR act: 96*; PERK inhibitor: 0; AHR act confirm: 124*; PXR counter: 26*

Results for CCn1c2ccccc2c2cc(NC(=O)c3cccc([N+](=O)[O-])c3)ccc21 ?
AHR act: 86*; AHR act confirm: 89*; PXR counter: 33*

Results for CNC(=O)c1ccsc1NC(=O)c1sc2ccccc2c1Cl ?
AHR act: 120*; STAT1 activator: 124; NF-kB neuron act: 1.1; PERK inhibitor: 0; APP 5'UTR act: 47; AHR act confirm: 116*; PXR counter: 19*

How did CCNc1nc(C23CC4CC(CC(C4)C2)C3)cs1 do in these assays?
MDM2 E3 inh: -5; AHR act: -1; STAT1 activator: 102; NF-kB neuron act: 1.2; PERK inhibitor: 1; APP 5'UTR act: 1

Results for Cc1cccc(OCCNC(=O)CCc2ccccc2)c1 ?
AHR act: 0

Results for O=C(Nc1ccccc1Oc1ccccc1)c1ccccc1F ?
MDM2 E3 inh: -14; AHR act: 119*; STAT1 activator: 95; NF-kB neuron act: 1.1; PERK inhibitor: 0; APP 5'UTR act: 3; AHR act confirm: 131*; PXR counter: 20*

How did COc1ccccc1NC(=O)c1ccc(-c2ccc(Br)cc2)o1 do in these assays?
MDM2 E3 inh: -17; AHR act: 99*; STAT1 activator: 102; NF-kB neuron act: 1.6; PERK inhibitor: -1; APP 5'UTR act: 19; AHR act confirm: 105*; PXR counter: 11*
